Source: ChEMBL document CHEMBL1122968, “Myocardial imaging agents: synthesis, characterization, and evaluation of (Z)- and (Z,E)-18-[82Br]bromo-5-tellura-17-octadecenoic acids” (J Med Chem, 1985)

What was measured:
Rattus norvegicus [1] = experiment: Radioactivity was determined in heart tissues of female fischer 344 rats by intravenous administration after 5 minutes; format: ADME, organism-based; conditions: in vivo
Outline: (§1)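 Female Fischer 344 rats, 10–12 weeks, 170–200 g, fed ad libitum. The 82Br-labeled fatty acid was taken up in 0.5 mL absolute ethanol and added dropwise to stirred 6% bovine serum albumin at ~40 °C (final ethanol 10%), then 0.22-μm filtered. Dosing was a lateral tail vein injection under ether anesthesia. Rats were killed by cervical fracture at the stated time and blood was taken by cardiac puncture.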

Rattus norvegicus [2] = experiment: Radioactivity was determined in blood tissues of female fischer 344 rats by intravenous administration after 1 hour; format: ADME, organism-based; conditions: in vivo; outline: as §1
Rattus norvegicus [3] = experiment: Radioactivity was determined in heart tissues of female fischer 344 rats by intravenous administration after 1 hour; format: ADME, organism-based; conditions: in vivo; outline: as §1
Rattus norvegicus [4] = experiment: Radioactivity was determined in blood tissues of female fischer 344 rats by intravenous administration after 30 minutes; format: ADME, organism-based; conditions: in vivo, 0.5 h; outline: as §1
Rattus norvegicus [5] = experiment: Radioactivity was determined in kidneys of female fischer 344 rats by intravenous administration after 5 minutes; format: ADME, organism-based, Kidney; conditions: in vivo; outline: as §1
Rattus norvegicus [6] = experiment: Radioactivity was determined in thyroid of female fischer 344 rats by intravenous administration after 2 hours; format: ADME, organism-based, Thyroid gland; conditions: in vivo; outline: as §1
Rattus norvegicus [7] = experiment: Radioactivity was determined in heart tissues of female fischer 344 rats by intravenous administration after 2 hours; format: ADME, organism-based; conditions: in vivo; outline: as §1
Rattus norvegicus [8] = experiment: Radioactivity was determined in kidneys of female fischer 344 rats by intravenous administration after 30 minutes; format: ADME, organism-based, Kidney; conditions: in vivo, 0.5 h; outline: as §1
Rattus norvegicus [9] = experiment: Radioactivity was determined in thyroid of female fischer 344 rats by intravenous administration after 5 minutes; format: ADME, organism-based, Thyroid gland; conditions: in vivo; outline: as §1
Rattus norvegicus [10] = experiment: Radioactivity was determined in thyroid of female fischer 344 rats by intravenous administration after 30 minutes; format: ADME, organism-based, Thyroid gland; conditions: in vivo, 0.5 h; outline: as §1
Rattus norvegicus [11] = experiment: Radioactivity was determined in thyroid of female fischer 344 rats by intravenous administration after 1 hour; format: ADME, organism-based, Thyroid gland; conditions: in vivo; outline: as §1
Rattus norvegicus [12] = experiment: Radioactivity was determined in heart tissues of female fischer 344 rats by intravenous administration after 30 minutes; format: ADME, organism-based; conditions: in vivo, 0.5 h; outline: as §1
Rattus norvegicus [13] = experiment: Radioactivity was determined in lung tissues of female fischer 344 rats by intravenous administration after 1 hour; format: ADME, organism-based; conditions: in vivo; outline: as §1
Rattus norvegicus [14] = experiment: Radioactivity was determined in liver tissues of female fischer 344 rats by intravenous administration after 1 hour; format: ADME, organism-based; conditions: in vivo; outline: as §1
Rattus norvegicus [15] = experiment: Radioactivity was determined in lung tissues of female fischer 344 rats by intravenous administration after 30 minutes; format: ADME, organism-based; conditions: in vivo, 0.5 h; outline: as §1
Rattus norvegicus [16] = experiment: Radioactivity was determined in lung tissues of female fischer 344 rats by intravenous administration after 5 minutes; format: ADME, organism-based; conditions: in vivo; outline: as §1
Rattus norvegicus [17] = experiment: Radioactivity was determined in liver tissues of female fischer 344 rats by intravenous administration after 30 minutes; format: ADME, organism-based; conditions: in vivo, 0.5 h; outline: as §1
Rattus norvegicus [18] = experiment: Radioactivity was determined in liver tissues of female fischer 344 rats by intravenous administration after 5 minutes; format: ADME, organism-based; conditions: in vivo; outline: as §1
Rattus norvegicus [19] = experiment: Radioactivity was determined in lung tissues of female fischer 344 rats by intravenous administration after 2 hours; format: ADME, organism-based; conditions: in vivo; outline: as §1
Rattus norvegicus [20] = experiment: Radioactivity was determined in blood tissues of female fischer 344 rats by intravenous administration after 5 minutes; format: ADME, organism-based; conditions: in vivo; outline: as §1
Rattus norvegicus [21] = experiment: Radioactivity was determined in liver tissues of female fischer 344 rats by intravenous administration after 2 hours; format: ADME, organism-based; conditions: in vivo; outline: as §1
Rattus norvegicus [22] = experiment: Radioactivity was determined in blood tissues of female fischer 344 rats by intravenous administration after 2 hours; format: ADME, organism-based; conditions: in vivo; outline: as §1
Rattus norvegicus [23] = experiment: Radioactivity was determined in liver tissues of female fischer 344 rats by intravenous administration after 1 day; format: ADME, organism-based; conditions: in vivo, 24 h; outline: as §1
Rattus norvegicus [24] = experiment: Radioactivity was determined in lung tissues of female fischer 344 rats by intravenous administration after 1 day; format: ADME, organism-based; conditions: in vivo, 24 h; outline: as §1
Rattus norvegicus [25] = experiment: Radioactivity was determined in heart tissues of female fischer 344 rats by intravenous administration after 1 day; format: ADME, organism-based; conditions: in vivo, 24 h; outline: as §1
Rattus norvegicus [26] = experiment: Radioactivity was determined in blood tissues of female fischer 344 rats by intravenous administration after 1 day; format: ADME, organism-based; conditions: in vivo, 24 h; outline: as §1

SMILES	Dose/g (Rattus norvegicus [1])	Dose/g (Rattus norvegicus [2])	Dose/g (Rattus norvegicus [3])	Dose/g (Rattus norvegicus [4])	Dose/g (Rattus norvegicus [5])	Dose/g (Rattus norvegicus [8])	Dose/g (Rattus norvegicus [12])	Dose/g (Rattus norvegicus [13])	Dose/g (Rattus norvegicus [14])	Dose/g (Rattus norvegicus [15])	Dose/g (Rattus norvegicus [16])	Dose/g (Rattus norvegicus [17])	Dose/g (Rattus norvegicus [18])	Dose/g (Rattus norvegicus [20])	further results
O=C(O)CCC[Te]CCCCCCCCCCC/C=C/I	3.99%	0.19%	–	–	–	–	–	–	–	–	–	–	–	–	–
O=C(O)CCC[Te]CCCCCCCCCCC/C=C/Br (stereo in doubt; form 1)	2.77%	0.43%	3.01%	0.61%	1.62%	1.49%	2.51%	1.61%	5.47%	1.53%	1.26%	6.13%	7.33%	0.13%	Dose/g (Rattus norvegicus [6]): 9.52%; Dose/g (Rattus norvegicus [7]): 2.56%; Dose/g (Rattus norvegicus [9]): 7.56%; Dose/g (Rattus norvegicus [10]): 10.86%; Dose/g (Rattus norvegicus [11]): 9.26%; Dose/g (Rattus norvegicus [19]): 1.49%; Dose/g (Rattus norvegicus [21]): 5%; Dose/g (Rattus norvegicus [22]): 0.46%
O=C(O)CCC[Te]CCCCCCCCCCC/C=C/Br (stereo in doubt; form 2)	3.28%	0.39%	3.47%	0.34%	2.31%	2.15%	3.79%	1.88%	6.04%	2.08%	1.91%	6.79%	6.87%	0.18%	Dose/g (Rattus norvegicus [23]): 3.15%; Dose/g (Rattus norvegicus [24]): 1.48%; Dose/g (Rattus norvegicus [25]): 2.6%; Dose/g (Rattus norvegicus [26]): 0.88%
